Results on 16 compounds are retold here after ChEMBL document CHEMBL3046857, “Novel inhibitors of the mitochondrial respiratory chain: oximes and pyrrolines isolated from Penicillium brevicompactum and synthetic analogues” (J Agric Food Chem, 2005).

Assay [1] deals with T1, NADH-ubiquinone oxidoreductase chain 1 (Bos taurus, UniProt P03887). The experiment in a line: Inhibition of Bos taurus (beef) heart NAD1 assessed as NADH oxidase activity. The gist of the method:
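Beef heart submitochondrial particles, diluted to 0.5 mg/mL in 250 mM sucrose/10 mM Tris-HCl pH 7.4 and pre-activated with 300 µM NADH; then diluted to 6 µg/mL in 50 mM potassium phosphate pH 7.4, 1 mM EDTA, 22 °C. Compounds (ethanol stocks) preincubated with particles 5 min on ice. Aerobic oxidation of 75 µM NADH followed at 340 nm; three experiments; IC50.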

Assay [2] has as its target T1, NADH-ubiquinone oxidoreductase chain 1. Kind of assay: Inhibition of Bos taurus (beef) heart NAD1 assessed as NADH-ubiquinone oxidoreductase activity. The gist of the method:
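Complex I specific activity in NADH-activated beef heart submitochondrial particles (6 µg/mL; 50 mM potassium phosphate pH 7.4, 1 mM EDTA, 22 °C). Compound preincubated 5 min on ice. 75 µM NADH with 30 µM decylubiquinone as acceptor, plus 2 µM antimycin and 2 mM KCN to block downstream steps. NADH oxidation rate read at 340 nm; three assays; IC50.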

T1 sequence (P03887 whole entry): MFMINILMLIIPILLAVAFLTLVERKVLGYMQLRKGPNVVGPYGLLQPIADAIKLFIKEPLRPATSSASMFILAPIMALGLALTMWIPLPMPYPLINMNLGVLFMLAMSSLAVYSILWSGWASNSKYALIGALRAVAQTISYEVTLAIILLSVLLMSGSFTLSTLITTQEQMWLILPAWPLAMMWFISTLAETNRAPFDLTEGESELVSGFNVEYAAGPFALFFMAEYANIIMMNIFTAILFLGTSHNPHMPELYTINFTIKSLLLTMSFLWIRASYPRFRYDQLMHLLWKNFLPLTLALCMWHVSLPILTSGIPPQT

`CCCCCCCC(=O)C(C)C(=O)N1C=CCC1` (stereo not drawn): in assay [1] (read-out: IC50), the concentration for half-maximal inhibition (IC50) (in general, the concentration that inhibits the measured activity by half) is 4.55 µM.

Turning to `CC(C(=O)c1ccccc1)C(=O)c1ccc[nH]1` (stereo not drawn), the IC50 in assay [1] (read-out: IC50) was 214 µM.

For the compound `CC1=C(C(C)c2cccc(Oc3ccccc3)c2)OC2C(O)CCN2C1=O` (single isomer, unassigned; diastereomer 2), the 50% inhibitory concentration (IC50) in assay [2] worked out at 11.9 µM; in assay [1] (read-out: IC50), 3.13 µM.

On to `CC(C(=O)C(C)c1cccc(Oc2ccccc2)c1)C(=O)N1CC[C@H](O)C1` (single isomer, unassigned; diastereomer 1), for which the half-inhibitory concentration (IC50) in assay [1] (read-out: IC50) came out at 41.5 µM.

With `CC(C(=O)C(C)c1cccc(Oc2ccccc2)c1)C(=O)N1CC[C@H](O)C1` (single isomer, unassigned; diastereomer 2), the 50% inhibitory concentration (IC50) in assay [1] (read-out: IC50) amounted to 36.3 µM.

Turning to `C/C=C/CCCCC(=O)C(C)C(=O)N1C=CCC1` (stereo not drawn), the IC50 entry in assay [1] is on record as “Not Active”.

In the case of `CCC(=O)C(C)C(=O)c1ccc[nH]1` (stereo not drawn), the IC50 entry in assay [1] is “Not Active”.

Consider `C/C=C/CCCCC1=C(C)C(=O)N2CC/C(=N\O)C2O1` (stereo not drawn), for which the IC50 entry in assay [1] is “Not Active”.

As for `CC(C(=O)C(C)c1cccc(Oc2ccccc2)c1)C(=O)N1C=CCC1` (single isomer, unassigned; diastereomer 1), the IC50 in assay [2] was 6.57 µM; in assay [1] (read-out: IC50) it was 3.92 µM.

In the case of `CC1=C(C(C)c2cccc(Oc3ccccc3)c2)OC2/C(=N/O)CCN2C1=O` (stereo not drawn), the IC50 in assay [2] was found to be 3.44 µM; in assay [1] (read-out: IC50) it was 0.92 µM.

Regarding `CCC(=O)CC(=O)c1ccc[nH]1`, the IC50 entry in assay [1] is given as “Not Active”.

Consider `CCCCCCCCC(=O)CC(=O)c1ccc[nH]1`, for which the concentration for half-maximal inhibition (IC50) in assay [2] came out at 14.3 µM; in assay [1] (read-out: IC50), 8.6 µM.

Regarding `CCCCCCCC1=C(C)C(=O)N2CC/C(=N\O)C2O1` (stereo not drawn), the IC50 in assay [2] came to 1.52 µM; in assay [1] (read-out: IC50), 0.27 µM.

For `CC1=C(C(C)c2cccc(Oc3ccccc3)c2)OC2C(O)CCN2C1=O` (single isomer, unassigned; diastereomer 1), the results for the IC50 in assay [2] and in assay [1] (read-out: IC50) were 14.3 µM and 5.48 µM, respectively.

For the compound `CC(C(=O)C(C)c1cccc(Oc2ccccc2)c1)C(=O)N1C=CCC1` (single isomer, unassigned; diastereomer 2), the figures for the IC50 in assay [2] and in assay [1] (read-out: IC50) were 16.4 µM and 4.4 µM, respectively.

Turning to `CC(C(=O)N1C=CCC1)c1cccc(Oc2ccccc2)c1` (stereo not drawn), the IC50 in assay [1] (read-out: IC50) was 6.82 µM.
